Measured values from ChEMBL document CHEMBL2021842, “COMPARE analysis of the toxicity of an iminoquinone derivative of the imidazo[5,4-f]benzimidazoles with NAD(P)H:quinone oxidoreductase 1 (NQO1) activity and computational docking of quinones as NQO1 substrates” (Bioorg Med Chem, 2012).

Tests used:
Type in all cases: functional
IGROV-1 = assay: Growth inhibition of human IGROV1 cells assessed as cell growth at 10 uM relative to untreated control; settings: read-out: Activity
Procedure, shortened: (§1)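 NCI DTP 60-cell-line screen, first stage: a single 10 µM dose of compound given to the human tumour panel. Result reported as percent growth relative to control, on a mean growth graph.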

Malme-3M = assay: Growth inhibition of human MALME-3M cells assessed as cell growth at 10 uM relative to untreated control; settings: read-out: Activity; procedure, shortened: as §1
SF-539 = assay: Growth inhibition of human SF539 cells
Procedure, shortened: (§2)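 Part of the NCI DTP 60-cell-line panel. After the single-dose stage, cells were tested at five doses. Read-out is the GI50, the concentration giving 50% inhibition of cell growth, derived for each cell line.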

786-0 = assay: Growth inhibition of human 786-0 cells
Procedure, shortened: (§3)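 NCI DTP 60-cell-line screen, second stage: five-dose testing across the human tumour panel. GI₅₀ taken as the concentration needed to inhibit cell growth by 50% in each cell line.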

OVCAR-4 = assay: Growth inhibition of human OVCAR4 cells; procedure, shortened: as §2
NCI-H522 = assay: Growth inhibition of human NCI-H522 cells; procedure, shortened: as §2
OVCAR-3 = assay: Growth inhibition of human OVCAR3 cells; procedure, shortened: as §2
K562 = assay: Growth inhibition of human K562 cells; procedure, shortened: as §3
EKVX = assay: Growth inhibition of human EKVX cells; procedure, shortened: as §3
COLO 205 = assay: Growth inhibition of human COLO205 cells; procedure, shortened: as §3
[1] = Growth inhibition of human […] cells; procedure, shortened: as §2
UACC-62 = assay: Growth inhibition of human UACC62 cells
Procedure, shortened: (§4)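 This is the second, five-dose stage of the NCI DTP 60-cell-line screen. GI50 is the concentration that inhibits cell growth by 50%, derived for each cell line.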

HL-60(TB) = assay: Growth inhibition of human HL-60(TB) cells
Procedure, shortened: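 NCI DTP NCI-60 screen, second stage: five-dose testing across 60 human tumour cell lines from nine tissue types. GI50 is the concentration that inhibits cell growth by 50%, obtained for each cell line.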

TK-10 = assay: Growth inhibition of human TK10 cells; procedure, shortened: as §4
SR = assay: Growth inhibition of human SR cells; procedure, shortened: as §4
SW-620 = assay: Growth inhibition of human SW620 cells; procedure, shortened: as §4
MDA-MB-468 = assay: Growth inhibition of human MDA-MB-468 cells; procedure, shortened: as §2
T47D = assay: Growth inhibition of human T47D cells; procedure, shortened: as §4
KM12 = assay: Growth inhibition of human KM12 cells; procedure, shortened: as §3
NCI/ADR-RES = assay: Growth inhibition of human NCI/ADR-RES cells; procedure, shortened: as §2
CCRF-CEM = assay: Growth inhibition of human CCRF-CEM cells; procedure, shortened: as §3
ACHN = assay: Growth inhibition of human ACHN cells; procedure, shortened: as §3
UACC-257 = assay: Growth inhibition of human UACC257 cells; procedure, shortened: as §4
LOX IMVI = assay: Growth inhibition of human LOXIMVI cells; procedure, shortened: as §3
BT-549 = assay: Growth inhibition of human BT549 cells; procedure, shortened: as §3
HOP-92 = assay: Growth inhibition of human HOP92 cells; procedure, shortened: as §3
SK-OV-3 = assay: Growth inhibition of human SKOV3 cells; procedure, shortened: as §2
PC-3 = assay: Growth inhibition of human PC3 cells; procedure, shortened: as §2
SNB-75 = assay: Growth inhibition of human SNB75 cells; procedure, shortened: as §4
HCT-15 = assay: Growth inhibition of human HCT15 cells; procedure, shortened: as §3

O=C1c2nc3n(c2C(=O)c2nc4n(c21)CCCC4)CCCC3
growth at 10 µM (IGROV-1): 107% | growth at 10 µM (Malme-3M): 79.6%

N=C1c2nc3n(c2C(=O)c2nc4n(c21)CCCC4)CCCC3
GI50 (SF-539): 2.57 µM | GI50 (786-0): 44.7 µM | GI50 (OVCAR-4): 34.7 µM | GI50 (NCI-H522): 4.57 µM | GI50 (OVCAR-3): 20.4 µM | GI50 (K562): 20.4 µM | GI50 (EKVX): 25.1 µM | GI50 (COLO 205): 1.86 µM | GI50 [1]: 25.7 µM | GI50 (UACC-62): 1.74 µM | GI50 (HL-60(TB)): 23.4 µM | GI50 (TK-10): 70.8 µM | GI50 (SR): 8.51 µM | GI50 (SW-620): 3.72 µM | GI50 (MDA-MB-468): 14.8 µM | GI50 (T47D): 17.4 µM | GI50 (KM12): 13.2 µM | GI50 (NCI/ADR-RES): 35.5 µM | GI50 (CCRF-CEM): 49 µM | GI50 (ACHN): 30.9 µM | GI50 (UACC-257): 1.95 µM | GI50 (LOX IMVI): 0.562 µM | GI50 (BT-549): 2.04 µM | GI50 (HOP-92): 43.7 µM | GI50 (SK-OV-3): 33.1 µM | GI50 (PC-3): 100 µM | GI50 (SNB-75): 2.19 µM | GI50 (HCT-15): 2.63 µM
